Only a selection was taken, and hits are over-represented in it overall.
Insulin prom act: activators of insulin promoter-driven GFP, primary screen, imaging, TRM-6 cells (human fetal islet line), eGFP reporter, cell count | plate-scaled: unstimulated 0, stimulated control 100 | activation, % at 2 µM | hit rate 0.81% among 130,000;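 active = activation at 2 µM above a set limit, confirmed on inspection of the cell images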;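 also: share of cells whose green reporter signal exceeds an intensity cutoff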
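System – TRM-6 insulin promoter–eGFP reporter cells · Probe or stimulus – 0.75 µM tamoxifen as reporter inducer · Dosing – single-point 2 µM compound dose · Incubation – tamoxifen pre-incubation 15 h overnight, then compound exposure 48 h at 37 °C · Measured by – fixed-cell fluorescence microscopy, eGFP plus Hoechst · Evaluation – percent GFP-positive cells normalized to per-plate controls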
Numbers without * were called inactive.

Results for N#CC(C#N)=C(N)CSc1cccc[n+]1[O-] ?
Insulin prom act: 0.0

How did O=C(NCc1ccccc1)c1ccc(N2C(=O)C3CCCCC3C2=O)cc1 (stereo not drawn) do in these assays?
Insulin prom act: -4.6

Results for CCC(CC)c1nnc(NC(=O)c2c(C)nn(Cc3ccccc3Cl)c2C)s1 ?
Insulin prom act: -2.6

How did COc1cc(C(=O)Oc2cc(C)cc(C)c2)cc(OC)c1OC do in these assays?
Insulin prom act: 607.1*

What do the screens show for `Cc1nn(-c2ccccc2)c(C)c1/C=N/NC(=O)c1cc(-c2ccccc2)n[nH]1`?
Insulin prom act: 125.0*

What do the screens show for `N#C/C(C(=O)c1ccccc1)=C1/SC=C(N)N1c1ccccc1`?
Insulin prom act: 294.3

Results for COc1ccc(NC(=O)CCCn2cc([N+](=O)[O-])cn2)cc1 ?
Insulin prom act: 0.0

What do the screens show for `N#CC1=C(N)C(C#N)(C#N)C(c2ccncc2)C2CN(C(=O)OCc3ccccc3)CC=C12` (stereo not drawn)?
Insulin prom act: -4.8

What do the screens show for `Cn1c(N=NC(=O)c2ccccc2)c(O)c2ccccc21`?
Insulin prom act: -3.8

How did Cc1ccccc1NC(=O)OCc1cccnc1Sc1ccc(Cl)cc1 do in these assays?
Insulin prom act: 0.0

What do the screens show for `COc1ccc2[nH]c(=O)c(CN(C(=O)c3cccnc3)c3ccccc3OC)cc2c1`?
Insulin prom act: 8.1

Results for Cc1cc(C)c(S(=O)(=O)NCC2CCC(C(=O)NCCCN3CCOCC3)CC2)c(C)c1 (stereo not drawn) ?
Insulin prom act: 3.7

What do the screens show for `NC(=S)NNC(=O)C12CC3CC(CC(C3)C1)C2`?
Insulin prom act: 8.3

What do the screens show for `Cc1ccc(S(=O)(=O)Oc2ccccc2/C=N/NC(N)=S)cc1`?
Insulin prom act: 102.7*

How did CCOc1ccccc1NC(=O)C1CCN(C(=O)NCc2ccccc2)CC1 do in these assays?
Insulin prom act: -6.7

How did Cc1cc(C)n(Cc2ccc(C(=O)NCCC3=CCCCC3)o2)n1 do in these assays?
Insulin prom act: 109.1

How did C=CCn1c(=O)/c(=C2/SC(C)=C(C)N2CC)s/c1=C1/C(=O)N(CC)C(=S)N1c1ccccc1 do in these assays?
Insulin prom act: 0.0

How did O=C(c1ccco1)N1CCN(C(c2ccc(F)cc2)c2nnnn2Cc2cccs2)CC1 (stereo not drawn) do in these assays?
Insulin prom act: -9.7

How did COc1ccc2nc(SCC(=O)c3ccco3)[nH]c2c1 do in these assays?
Insulin prom act: -8.6

Results for CCN(CCn1cccn1)C(=O)CCc1nnc(C2(c3ccc(Cl)cc3)CCC2)o1 ?
Insulin prom act: 4.8

Results for O=C(COC(=O)CNS(=O)(=O)c1cccc(Br)c1)NC(=O)Nc1ccc2c(c1)OCCO2 ?
Insulin prom act: 400.0*

What do the screens show for `COc1ccc(NC(=O)CC2SC(=N)N(c3ccccc3)C2=O)c(OC)c1` (stereo not drawn)?
Insulin prom act: 118.2

How did CC(C)(C)c1ccc(C(=O)NC(Cc2ccccc2)C(=O)O)cc1 (stereo not drawn) do in these assays?
Insulin prom act: 0.0

What do the screens show for `O=C1NC(=O)/C(=C\c2cn(Cc3ccccc3F)c3ccccc23)N1`?
Insulin prom act: 0.0

What do the screens show for `O=C(CSc1nnc(-c2ccco2)o1)NC1CCCCC1`?
Insulin prom act: 0.0

What do the screens show for `O=C(NC(=S)NCc1ccccc1)c1cccnc1`?
Insulin prom act: -7.1

Results for N#CC(Sc1ccccn1)c1ccc(Cl)cc1 (stereo not drawn) ?
Insulin prom act: -5.9

How did O=C(OCn1nnc2ccccc2c1=O)c1ccc2ccccc2n1 do in these assays?
Insulin prom act: -7.7

Results for N#CCCn1c(C2CCCCC2)nc2ccccc21 ?
Insulin prom act: -7.1

How did CCN(CC)CCn1c(N)cc(=O)[nH]c1=O do in these assays?
Insulin prom act: 0.0

Results for CCC(C)c1ccc(NC(=S)NCc2cccs2)cc1 (stereo not drawn) ?
Insulin prom act: 0.0

What do the screens show for `COc1ccc(S(=O)(=O)N(C)CC(=O)NCc2cccnc2)cc1`?
Insulin prom act: -8.3

Results for CCc1nnc(NC(=O)c2ccc3c(c2)C(=O)N(C(C)(C)C)C3=O)s1 ?
Insulin prom act: -5.4

What do the screens show for `O=C(N/N=C/c1ccc[nH]1)c1ccncc1`?
Insulin prom act: 6.7

What do the screens show for `CCOc1ccc(OCCN2CCCCC2)cc1`?
Insulin prom act: -61.5

What do the screens show for `CCn1c(=O)cc(OCC(=O)NCCc2cccc(C)c2)c2ccccc21`?
Insulin prom act: 129.4*

What do the screens show for `Cc1ccc(C(=O)NC(=S)Nc2ccccc2N2CCCC2)cc1[N+](=O)[O-]`?
Insulin prom act: 0.0

Results for c1ccc(SSc2ccccc2)cc1 ?
Insulin prom act: 0.0

How did O=[N+]([O-])c1ccc(N/N=C/c2c[nH]c3ccccc23)cc1 do in these assays?
Insulin prom act: 222.6*

How did CCCNC(=O)NC(=O)CSc1cccc(C(F)(F)F)c1 do in these assays?
Insulin prom act: 145.5

What do the screens show for `O=C(O)c1csc(N/N=C/c2ccc(Br)cc2)n1`?
Insulin prom act: 0.0

Results for CCC(CC)NC(=O)COc1ccc(OC)cc1C=O ?
Insulin prom act: -7.1

Results for COc1cccc(S(=O)(=O)Nc2cccc(C(=O)N3CCOCC3)c2)c1 ?
Insulin prom act: 465.7*

How did Cc1ccc(CSCC(=O)N/N=C/c2cccc(OC3CSC3)c2)cc1 do in these assays?
Insulin prom act: 2.9

How did COc1ccc2cc(Br)ccc2c1CC(=O)NC(C)(C)C do in these assays?
Insulin prom act: 0.0

Results for COC(=O)c1cn(C(=O)c2cccc(C)c2)c2ccccc12 ?
Insulin prom act: 483.3*

How did NC(=O)Nc1ccc(Oc2c(F)c(F)c(F)c(F)c2F)cc1 do in these assays?
Insulin prom act: -9.4

How did O=C(NCc1ccc(F)cc1)C(C(=O)NCc1ccc(F)cc1)c1ncc(C(F)(F)F)cc1Cl do in these assays?
Insulin prom act: 0.0

What do the screens show for `CCOC(=O)N1CC=C2C(C#N)=C(N)C(C#N)(C#N)[C@H](c3ccccc3OCC)[C@H]2C1`?
Insulin prom act: -9.1

What do the screens show for `O=C(CCc1ccc(S(=O)(=O)N2CCOCC2)cc1)N1CCc2ccccc2C1`?
Insulin prom act: -6.7

How did CN(C)c1ccc(/C=C/C=C2/SC(=S)N(c3ccccc3)C2=O)cc1 do in these assays?
Insulin prom act: 295.8*

What do the screens show for `CCN(C(=O)CN1CCOCC1)C1(C)C(=O)c2ccccc2C1=O`?
Insulin prom act: -7.7

How did COCc1cc(C)nc(N2CCc3ccccc32)c1C#N do in these assays?
Insulin prom act: 0.0

What do the screens show for `O=c1c2ccccc2c(C=NCCCN2CCOCC2)c(O)n1Cc1ccccc1`?
Insulin prom act: -3.2

What do the screens show for `COCc1cc(C)nc(SCC[N+](C)(C)CC(=O)Nc2ccccc2)c1C#N`?
Insulin prom act: 8.3

What do the screens show for `Cc1cc(C)n(CC(=O)n2c3ccccc3c3ccccc32)n1`?
Insulin prom act: -3.7

Results for CCOC(=O)C1C(=O)CC(O)(c2ccccc2)CC1c1ccccc1 (stereo not drawn) ?
Insulin prom act: 142.9*

Results for CCOC(=O)N1CCN(CCC(=O)Nc2cc([N+](=O)[O-])ccc2OC)CC1 ?
Insulin prom act: 330.8*

How did CN1CCN(C2=CC3=CC(=C(C#N)C#N)CCC3CC2)CC1 (stereo not drawn) do in these assays?
Insulin prom act: 640.7*

What do the screens show for `COc1ccc(N/C(N)=N/c2nc(CSc3ccc(C)cc3)cc(=O)[nH]2)cc1`?
Insulin prom act: -7.1
